SENP1 inh = SENP1 (human) catalytic domain inhibition; recombinant SENP1 catalytic domain, CyPet-SUMO1-YPet FRET cleavage; inhibition, % at 10 µM; 0.21% of 360,000 active;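 active = inhibition at least 30% at 10 µM, raw YFP signal under a set limit, fluorescence ratio 0.5 to 1.5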;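 also: 0% = enzyme with DMSO and 100% = no enzyme wells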
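system = hSENP1 catalytic domain, recombinant | reagent = SFCypet-SUMO1-SFYpet substrate at 25 nM | doses = one dose per compound, 10 µM, 0.5% DMSO | incubation = enzyme reaction for 50 min at room temperature, dark | measured by = FRET, CFP and YFP emission | controls = no-enzyme low, enzyme-DMSO high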
beta cell repl = inducers of beta-cell replication in MIN6 cells; MIN6 cells proliferation, ATPlite luminescence, 48 h; cells starved in 0.2% serum; 100% = growth in 10% serum; 0.29% of 330,000 active; proliferation, % at 10 µM;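 active = compounds whose signal lies at least 3.5 SD above the mean of all wells on their plate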;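 also: 0% = DMSO-treated cells in low-serum medium and 100% = 10% serum control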
DAGLB inh = blocks human DAGLB lipase activity | 0.059% of 340,000 active | HEK293T DAGLB membrane lysate, EnzChek fluorogenic substrate | Q8NCG7 | inhibition, % at 5.17 µM; in the data active = inhibition above about 34%;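 also: 0% = enzyme with vehicle and 100% = wells lacking enzyme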
Target sequence (Q8NCG7 whole entry, looked up): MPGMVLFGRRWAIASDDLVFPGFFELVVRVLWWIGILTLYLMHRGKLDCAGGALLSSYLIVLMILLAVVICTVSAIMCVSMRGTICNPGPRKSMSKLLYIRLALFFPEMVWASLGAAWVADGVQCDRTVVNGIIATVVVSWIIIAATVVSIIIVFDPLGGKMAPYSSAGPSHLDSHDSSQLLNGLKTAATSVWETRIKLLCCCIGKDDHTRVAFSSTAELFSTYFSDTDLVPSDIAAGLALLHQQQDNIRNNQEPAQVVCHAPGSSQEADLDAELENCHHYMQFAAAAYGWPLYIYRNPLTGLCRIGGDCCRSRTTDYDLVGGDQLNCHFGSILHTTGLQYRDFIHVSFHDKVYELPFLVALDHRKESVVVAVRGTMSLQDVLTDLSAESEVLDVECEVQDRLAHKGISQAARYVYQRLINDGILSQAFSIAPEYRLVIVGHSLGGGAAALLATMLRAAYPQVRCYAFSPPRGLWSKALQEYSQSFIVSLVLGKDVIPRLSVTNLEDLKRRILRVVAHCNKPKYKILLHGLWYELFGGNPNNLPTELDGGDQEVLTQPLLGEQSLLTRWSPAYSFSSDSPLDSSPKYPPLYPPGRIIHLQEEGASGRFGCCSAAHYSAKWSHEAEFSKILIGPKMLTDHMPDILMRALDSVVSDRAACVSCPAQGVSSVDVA
Myeloid diff MLP = compounds promoting myeloid differentiation | ER-HoxA9 myeloid progenitors, lysozyme-GFP differentiation, flow cytometry | calls only at 10 µM | 1% of 360,000 active | AID 624256;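 active = normalized GFP-positive differentiation at or above the plate's own cutoff, the solvent-only control mean plus 3 SD; inconclusive = no clear call, values can overlap the other calls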;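 also: cells exposed to compound for four days before flow analysis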
NRP1-CendR mod = alters CendR peptide binding to human NRP-1; O14786; FAM-RPARPAR peptide binding to NRP-1, fluorescence polarization; inhibition, % at 25 µM; 0.85% of 360,000 active; AID 602438;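 active = inhibition or corrected inhibition above about 18%, plus a signal ratio from 0.5 to 1.5, limit read from the data, passing the limit was not always enough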
MT1-MMP act inh = MT1-MMP (human) activation inhibition; HT1080 RFP-PRO-GFP cells, GFP/RFP ratio fluorescence, overnight; percent of plate control window, DMSO zero; GFP/RFP ratio change, % at 20 µM; 0.061% of 360,000 active; AID 651647;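 active = GFP/RFP ratio change of at least 30% with cell ATP level not reduced by more than half and red fluorescence within 50% of control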
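system = RFP-PRO-GFP reporter HT1080 cells | dosing = 20 µM single dose, 1% DMSO | timing = overnight cell settling, then overnight compound exposure, 37 °C, 5% CO2 | read-out basis = GFP/RFP fluorescence ratio | controls = DMSO and RFP-L50D-GFP cell wells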
Numbers without * were called inactive; i = inactive; ? = inconclusive; nt = no result shown; + = active, no number; ! = a repeat was not active. This is a sample that favours compounds with a hit; in the whole collection about 2.4% have one here.

SMILES	SENP1 inh	beta cell repl	DAGLB inh	Myeloid diff MLP	NRP1-CendR mod	MT1-MMP act inh
COc1cc(C)c(C(=O)CC(=O)c2c(C)cc(OC)cc2C)c(C)c1	-0.2	-0.7	nt	+	10.8	-0.3
O=C1CSC(=S)N1/N=C/c1cc(Br)c(O)c(Br)c1	-21.0	nt	-24.9	i	140.4	6.5
Cc1cccc(N(C(=O)c2csnn2)C(C(=O)NC2CCCCC2)c2ccncc2)c1 (stereo unspecified)	1.4	1.9	0.7	i	13.0	-3.0
CCOC(=O)/C(=C/C=C1\Sc2cc(OCC)c(OCC)cc2N1CC)C(C)=O	-24.6	-3.6	-125.9	+	133.1	-93.9
CS(=O)(=O)N(CC(=O)Nc1ccccc1F)C1CCCCC1	-2.7	-1.1	0.1	i	22.9*	-1.7
CCC1(O)C(=O)OCc2c1cc1n(c2=O)Cc2cc3cc(O)ccc3nc2-1 (stereo unspecified)	-22.7	nt	-7.7	?	45.3*	-40.9
N#C/C(=C\c1ccccn1)c1nc2ccccc2s1	-25.9	-5.2	-23.3	+	132.9	-103.9
C=C1C[C@]23C[C@@]1(O)CC[C@H]2[C@@]12C=C[C@H](O)[C@@](C)(C(=O)O1)[C@H]2[C@@H]3C(=O)O	1.8	-0.2	-0.5	+!	-6.0	2.2
Cn1ncc2c(Nc3ccc([N+](=O)[O-])cc3)nc(Cl)nc21	2.3	nt	-3.2	i	-4.8	2.0
CCOC(=O)/C(=C\C=C1/Sc2cc(OCC)c(OCC)cc2N1CC)C(C)=O	-27.6	nt	-146.3	+	121.4	-135.4
NC(=O)NN=C1C2CCCC1C(c1ccccc1)NC2c1ccccc1 (stereo unspecified)	-0.1	-0.1	-4.8	i	44.8*	7.0
CCCn1cc(S(=O)(=O)c2ccc(F)cc2)c(=O)c2cc(OCC)ccc21	3.3	-0.8	3.3	+	3.7	-4.3
COc1cccc(C2/C(=C(/O)c3ccccc3)C(=O)C(=O)N2CCCC(=O)O)c1 (stereo unspecified)	-0.2	nt	3.0	i	29.4*	0.8
O=C(c1ccc(F)c(S(=O)(=O)N2CCOCC2)c1)N1CCN(c2ccc(F)cc2)CC1	0.2	-3.7	0.2	i	9.3	-3.7
O=C(C1CCC1)N1CCc2cc(S(=O)(=O)NCC3COc4ccccc4O3)ccc21 (stereo unspecified)	-1.3	-1.8	-3.2	i	-2.9	0.9
CCOc1ccc(CCN2C(=S)N([C@@H](CC(C)C)CN3CCC[C@@H]3CN3C(=S)NC[C@@H]3CC(C)C)C[C@@H]2Cc2ccc(O)cc2)cc1	2.2	nt	nt	i	24.4*	-4.6
Cc1c(NC(=O)CNCc2ccc3c(c2)OCO3)c(=O)n(-c2ccccc2)n1C	1.6	-2.0	0.7	i	-1.0	-1.2
Cc1cc(C(=O)N2CCCC(C(=O)c3cccc(C(F)(F)F)c3)C2)n[nH]1 (stereo unspecified)	1.2	-3.8	0.4	i	-2.8	-3.9
Cc1cc(NC(=O)CSc2nc3cc(Cl)ccc3o2)no1	-0.7	0.0	6.4	i	2.0	1.4
NC(=O)C1CCN(c2nc(-c3ccccc3C(F)(F)F)cs2)CC1	1.2	0.1	3.0	i	30.5*	6.8
Cc1c(-c2ccc(OCc3ccccc3)cc2)nc2ccccc2c1C(=O)O	3.0	-3.1	-0.2	+	-6.5	4.0
COc1cccc(Cn2nnc(C(=O)Nc3ccc(C)cc3)c2N)c1	-1.1	-2.9	0.4	i	-0.1	3.4
CC(C)Cn1c(N)c(C(=O)COC(=O)c2cnc(Cl)c(Cl)c2)c(=O)n(C)c1=O	2.7	-6.0	-1.1	i	-0.2	7.1
COCCn1c(-c2ccc(-c3ccc([N+](=O)[O-])cc3Br)o2)nc2c1c(=O)[nH]c(=O)n2CC(C)C	-36.2	-0.3	1.8	+	-86.0	-21.0
O=C(c1ccccn1)N1CCN(S(=O)(=O)c2ccc3ccccc3c2)CC1	1.3	1.6	-0.7	i	0.2	6.3
SMILES	SENP1 inh	beta cell repl	DAGLB inh	Myeloid diff MLP	NRP1-CendR mod	MT1-MMP act inh
C=CC[N+](C)(C)CCN1C(=O)C2C(c3ccccc3)C=CC(c3ccccc3)C2C1=O (stereo unspecified)	11.7	1.3	-1.9	i	-14.0	2.6
COc1ncnc2c1NC1=C(S2)C(=NCCC(=O)O)CC(C)(C)C1	51.8*	2.7	-3.1	i	0.2	-6.8
CCN(CC(=O)NC(C)C)C(=O)[C@@H](NC(=O)c1ccco1)C(C)C	-0.5	0.3	1.0	i	0.6	-4.7
Cc1ccc(S(=O)(=O)/N=C2/C=C(C3C(=O)CC(C)(C)CC3=O)C(=O)c3ccccc32)cc1	-1.0	-5.5	3.5	nt	-4.0	-8.9
CCCN1C(=O)/C(=C/c2ccc(N3CCCC3)c(C)c2)NC1=S	-15.3	-5.2	-132.2	+	124.9	-279.2
COc1cc(/C=C2/SC(=S)N(Cc3ccccc3)C2=O)ccc1OCC(=O)O	-55.5	-5.2	3.9	i	-55.3	6.2
Cc1ccc(S(=O)(=O)N2C[C@H]3[C@H]4C(=O)N(c5ccccc5)C(=O)[C@H]4CC(=O)[C@H]3[C@@H]2c2ccccc2F)cc1	-9.9	nt	nt	i	25.0*	3.3
O=C(CSc1ncccn1)NC(=O)Cc1ccccc1	-0.6	-2.7	-4.0	i	0.8	-0.1
CCOC(=O)/C=C/c1ccc2c(c1)S(=O)(=O)N(c1cccc(OC)c1)[C@H]2CC(=O)OCC	1.6	-2.7	-2.3	i	28.5*	5.0
O=C(Nc1ccc(N2CCN(C(=O)c3cccs3)CC2)cc1)c1ccccc1F	1.4	0.0	1.4	+	2.4	-2.0
CC(C)CC(=O)Nc1cccc(NC(=O)CC(C)C)n1	-4.3	0.6	-0.4	i	-10.9	3.3
O=C(CSc1ccc(-c2cccs2)nn1)NCc1ccccc1Cl	nt	-2.5	nt	nt	nt	nt
COc1ccc(CCNC(=O)CCNS(=O)(=O)c2cccc(Cl)c2)cc1OC	1.4	-0.3	1.1	i	-0.3	-2.2
Fc1cccc(Cl)c1C1Nc2cccc3cccc(c23)N1	6.5	-4.8	5.4	i	-14.5	-1.6
Cc1nn(CCO)c2nc(-c3cccs3)cc(C(F)(F)F)c12	-0.6	0.0	-8.7	i	-1.6	-5.3
COc1cc(/C=N/Nc2nc(C)nc3c2cnn3-c2ccccc2)ccc1O	-38.6	nt	3.6	i	-5.6	-1.2
COc1cc(C[C@@H]2C(=O)OC[C@H]2Cc2ccc(OC)c(OC)c2)ccc1O	-0.4	-6.6	1.3	i	-14.3	17.7
